Assays:
Enterococcus faecium [1] = experiment: Bactericidal activity against vancomycin-resistant Enterococcus faecium clinical isolate […] after 24 hrs by two-fold serial dilution method; assay type: functional; details: isolate 27/1691, 24 h
Rattus norvegicus = experiment: Toxicity in Wistar albino rat infected with Enterococcus at MIC to 3 times MIC, iv; assay type: organism-based; details: in vivo
Enterococcus [2] = experiment: Antibacterial activity against vancomycin-resistant Enterococcus ATCC 51299 after 18 to 20 hrs by checkerboard titration method in presence of vancomycin; assay type: functional
Enterococcus faecium [3] = experiment: Antibacterial activity against vancomycin-resistant Enterococcus faecium clinical isolate 7/27 after overnight incubation by two-fold serial dilution method; assay type: functional
Enterococcus faecium [4] = experiment: Bactericidal activity against vancomycin-resistant Enterococcus faecium clinical isolate 12/266 after 24 hrs by two-fold serial dilution method; assay type: functional; details: isolate 12/266, 24 h
Enterococcus faecalis [5] = experiment: Bactericidal activity against vancomycin-resistant Enterococcus faecalis clinical isolate 5648 after 24 hrs by two-fold serial dilution method; assay type: functional; details: isolate 5648, 24 h
Enterococcus faecium [6] = experiment: Bactericidal activity against vancomycin-resistant Enterococcus faecium clinical isolate 31176 after 24 hrs by two-fold serial dilution method; assay type: functional; details: isolate 31176, 24 h
Enterococcus faecium [7] = experiment: Antibacterial activity against vancomycin-resistant Enterococcus faecium clinical isolate 10177 after overnight incubation by two-fold serial dilution method; assay type: functional
Enterococcus faecalis [8] = experiment: Bactericidal activity against vancomycin-resistant Enterococcus faecalis clinical isolate 27728 after 24 hrs by two-fold serial dilution method; assay type: functional; details: isolate 27728, 24 h
Enterococcus [9] = experiment: Antibacterial activity against Enterococcus infected in Wistar albino rat assessed as reduction in cell count at 2 times MIC, iv after 1 hr relative to control; assay type: functional; parameters: scale not given: the % may be the effect or the level left
Procedure, shortened: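 Female Wistar albino rats, 40−45 days old, 125−150 g, 5 groups of 3. Enterococci were grown to log phase in MH broth, centrifuged at 1000g for 15 min, and diluted in PBS to 4 × 10^6 CFU/mL. Rats were inoculated i.v. and treated i.v. 1 h later with 12.5, 25 or 37.5 mg/kg peptide, PBS vehicle, or linezolid 25 mg/kg. Tail-vein blood taken 1 h post-treatment was plated on blood agar, incubated overnight at 37 °C, and colonies counted.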

H-RWRLLLLKKH-OH
MBC (Enterococcus faecium [1]): 25 µg/mL
Activity (Rattus norvegicus): Non-toxic
fractional inhibitory concentration index (FICI) (Enterococcus [2]): 0.06
MIC (Enterococcus faecium [3]): 12.5 µg/mL
MBC (Enterococcus faecium [4]): 25 µg/mL
MBC (Enterococcus faecalis [5]): 25 µg/mL
MBC (Enterococcus faecium [6]): 25 µg/mL
MIC (Enterococcus faecium [7]): 12.5 µg/mL
MBC (Enterococcus faecalis [8]): 25 µg/mL
Activity (Enterococcus [9]): 76%

Source: ChEMBL document CHEMBL3352237, “Synthesis and biological evaluation of novel peptide BF2 as an antibacterial agent against clinical isolates of vancomycin-resistant enterococci” (J Med Chem, 2014)
